In ChEMBL document CHEMBL4477197, “Antitumor Activity of Spicatoside A by Modulation of Autophagy and Apoptosis in Human Colorectal Cancer Cells” (J Nat Prod, 2016):
Activity calls are given as the source filed them. No cut-off for these calls is given here.

Experiments:
HCT-116 [1] = test: Induction of autophagy in human HCT116 cells assessed as upregulation of LAMP1 expression at 10 to 30 uM after 24 hrs by Western blot analysis; type: functional, cell-based
Summary of the method: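 HCT116 cells were cultured 24 h with the indicated concentrations. Lysates were made in SDS buffer with NaF and orthovanadate and quantified by BCA; 10–30 μg protein was separated by 6–15% SDS-PAGE and transferred to PVDF. After 5% BSA blocking, blots were probed for LC3-II, beclin 1, p62, LAMP1 and cathepsin D, with ECL detection.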

HCT-116 [2] = test: Induction of apoptosis in human HCT116 cells assessed as cell shrinkage after 48 hrs; type: functional, cell-based
SK-HEP1 = test: Antiproliferative activity against human SKHEP1 cells after 24 to 72 hrs by SRB assay; type: functional, cell-based
Summary of the method: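 Cells from ATCC were grown at 37 °C in 5% CO2, in RPMI 1640 (A549, HCT116, SNU-638) or DMEM (MDA-MB-231, SK-HEP-1, MRC5) with 10% FBS. They were seeded at 6 × 10^3 cells/well for 24 h, then exposed for 72 h. Cells were TCA-fixed, stained with 0.4% SRB, and read at 515 nm against day-zero plates. IC50 came from nonlinear regression, as means ± SD.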

[3] = Toxicity in BALB/c-nu mouse xenografted with human HCT116 cells assessed as overt toxicity at 2.5 to 5 mg/kg, ip administered three times per week for 28 days measured during compound dosing relative to control; type: organism-based; conditions: in vivo, 672 h
Summary of the method: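 Nude mice carried subcutaneous flank HCT116 implants (2 × 10^6 cells in 200 μL medium). At about 200 mm3 they were randomised into groups of five. Compound at 2.5 or 5 mg/kg in saline with 0.5% Tween 80 was given ip three times weekly for 4 weeks; controls received vehicle. Body weight was monitored throughout for toxicity.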

HCT-116 [4] = test: Growth inhibition of human HCT116 cells at 5 to 40 uM in presence of autophagy inhibitor 3-MA after 48 hrs by SRB assay; type: functional, cell-based
Summary of the method: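 SRB proliferation assay on HCT116 cells given graded concentrations for 48 h with or without 2 mM 3-MA. Cells were TCA-fixed, stained with 0.4% SRB, solubilized in 10 mM Tris pH 10.0 and read at 515 nm. Growth was normalized to day-zero and vehicle wells. Means ± SD, n = 3.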

[5] = molecular target: Cellular tumor antigen p53 (Homo sapiens) (UniProt P04637); test: Induction of p53 expression in human HCT116 cells after 24 hrs by Western blot analysis; type: cell-based
Sequence of Cellular tumor antigen p53 (Homo sapiens) (P04637 whole entry, looked up): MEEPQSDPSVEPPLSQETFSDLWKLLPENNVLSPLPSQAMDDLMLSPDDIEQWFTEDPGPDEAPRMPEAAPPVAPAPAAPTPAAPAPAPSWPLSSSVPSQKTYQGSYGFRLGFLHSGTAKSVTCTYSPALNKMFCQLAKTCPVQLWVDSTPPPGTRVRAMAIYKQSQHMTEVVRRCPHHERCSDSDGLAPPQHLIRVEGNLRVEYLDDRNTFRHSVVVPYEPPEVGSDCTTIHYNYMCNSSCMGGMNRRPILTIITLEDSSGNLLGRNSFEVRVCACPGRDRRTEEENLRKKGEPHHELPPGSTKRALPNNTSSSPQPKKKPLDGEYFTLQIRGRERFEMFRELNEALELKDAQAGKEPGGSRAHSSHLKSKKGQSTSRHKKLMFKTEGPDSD

[6] = Inhibition of PI3K/Akt/mTOR in human HCT116 cells assessed as suppression of Akt phosphorylation at Ser473 at 10 to 30 uM after 24 hrs by Western blot analysis; type: cell-based
Summary of the method: (§1)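 HCT116 cells (RPMI 1640, 10% FBS, 37 °C, 5% CO2) exposed to the compound for 24 h, then lysed in 2× SDS sample buffer with NaF and orthovanadate and boiled. BCA-normalised protein (10−30 μg) run on 6−15% SDS-PAGE and blotted to PVDF. Blocked in 5% BSA/PBS-Tween, probed for PI3K, PTEN, Akt and mTOR, and detected by ECL. Blots are representative of three determinations.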

HCT-116 [7] = test: Increase in LC3-2 levels in human HCT116 cells at 30 uM after 48 hrs in presence of z-IETD-FMK by Western blot analysis; type: functional, cell-based
Summary of the method: (§2)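 HCT116 cells were cultured 48 h with 30 μM compound, with or without 20 μM z-IETD-FMK. Lysates were made in SDS loading buffer and 10–30 μg protein was resolved by 6–15% SDS-PAGE and transferred to PVDF. Blots were probed for cleaved caspase-8, beclin 1, cleaved beclin 1 and LC3-II, and detected by ECL.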

HCT-116 [8] = test: Growth inhibition of human HCT116 cells after 48 hrs by SRB assay; type: functional, cell-based
Summary of the method: (§3)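 SRB assay. Cells were seeded at 6 × 10^3/well, grown 24 h, then fixed as day-zero controls or treated 24 or 48 h. They were fixed with 10% TCA and stained with 0.4% SRB in 1% acetic acid; dye was dissolved in 10 mM Tris pH 10.0 and read at 515 nm. Proliferation was normalized to day zero and control, and IC50 came from nonlinear regression. n = 3.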

HCT-116 [9] = test: Induction of apoptosis in human HCT116 cells assessed as activation of PARP cleavage at 10 to 30 uM after 48 hrs by Western blot analysis; type: functional, cell-based
Summary of the method: (§4)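 HCT116 cells were treated with the indicated concentrations for 48 h. Lysates were prepared in SDS sample buffer and 10–30 μg protein was separated by SDS-PAGE, blotted to PVDF and blocked in 5% BSA. Cleaved caspase-8, -9, -3 and PARP were detected by ECL.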

HCT-116 [10] = test: Induction of apoptosis in human HCT116 cells assessed as activation of caspase 3 at 10 to 30 uM after 48 hrs by Western blot analysis; type: functional, cell-based; summary of the method: as §4
HCT-116 [11] = test: Cell cycle arrest in human HCT116 cells assessed as accumulation at subG1 phase at 30 uM after 48 hrs by propidium iodide staining based flow cytometry; type: functional
HCT-116 [12] = test: Growth inhibition of human HCT116 cells after 24 hrs by SRB assay; type: functional, cell-based; summary of the method: as §3
HCT-116 [13] = test: Antitumor activity against human HCT116 cells xenografted in BALB/c-nu mouse assessed as inhibition of tumor weight at 5 mg/kg, ip administered three times per week for 28 days measured post dosing relative to control; type: functional; conditions: HCT-116, ip, 672 h
Summary of the method: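 Nude mice bearing subcutaneous HCT116 flank tumors (2 × 10^6 cells) were randomized at ~200 mm3, five per group. Dosing was 2.5 or 5 mg/kg ip in saline/0.5% Tween 80, three times weekly for 28 days, with vehicle controls. Tumors were excised on day 28 and weighed; inhibition was expressed against the vehicle group.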

HCT-116 [14] = test: Induction of caspase 8 cleavage in human HCT116 cells at 30 uM after 48 hrs in presence of caspase 8 inhibitor z-IETD-FMK by Western blot analysis; type: functional, cell-based; summary of the method: as §2
[15] = Inhibition of PI3K/Akt/mTOR in human HCT116 cells assessed as suppression of mTOR phosphorylation at Ser2448 at 10 to 30 uM after 24 hrs by Western blot analysis; type: cell-based; summary of the method: as §1
HCT-116 [16] = test: Induction of apoptosis in human HCT116 cells at 20 uM after 48 hrs by Annexin V-FITC/propidium iodide staining based flow cytometry; type: functional
Summary of the method: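 HCT116 cells were treated 48 h, then resuspended in binding buffer at 1 × 10^6 cells/mL. They were stained with annexin V-FITC and PI for 20 min at room temperature in the dark, diluted and analyzed immediately by flow cytometry for annexin V-positive cells. n = 3.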

Mus musculus = test: Inhibition of Ki-67 expression in human HCT116 cells xenografted in BALB/c-nu mouse at 2.5 to 5 mg/kg, ip administered three times per week for 28 days measured post dosing by hematoxylin staining based inverted phase-contrast microscopy; type: functional, organism-based
Summary of the method: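 Day-28 xenograft tumors were fixed in 4% paraformaldehyde, paraffin-embedded and serially sectioned. Sections were deparaffinized, rehydrated, antigen-retrieved and immunostained for Ki-67 with HRP detection, then counterstained with hematoxylin. Slides were viewed by inverted phase-contrast microscopy at 200×.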

SMILES: C[C@H]1CC[C@@]2(OC1)O[C@H]1C[C@H]3[C@@H]4CC=C5C[C@@H](O)C[C@@H](O[C@@H]6O[C@H](C)[C@H](O)[C@H](O[C@@H]7OC[C@@H](O)[C@H](O)[C@H]7O)[C@H]6O[C@@H]6O[C@H](CO)[C@@H](O)[C@H](O)[C@H]6O)[C@]5(C)[C@H]4CC[C@]3(C)[C@H]1[C@@H]2C
- Activity (HCT-116 [1]): Active
- Activity (HCT-116 [2]): Active
- IC50 (SK-HEP1): 15.5 µM
- Activity [3]: Non-Toxic
- growth inhibition (GI) (HCT-116 [4]): Active
- Activity [5]: Dose-dependent effect
- inhibition [6]: Active
- Activity (HCT-116 [7]): Active
- growth inhibition (GI) (HCT-116 [8]): Dose-dependent effect
- IC50 (HCT-116 [8]; HCT-116, 48 h): 20.9 µM
- Activity (HCT-116 [9]): Active
- Activity (HCT-116 [10]): Active
- Activity (HCT-116 [11]): 45.37%
- growth inhibition (GI) (HCT-116 [12]): Dose-dependent effect
- IC50 (HCT-116 [12]; HCT-116, 24 h): 28.9 µM
- inhibition in vivo at 5 mg/kg (HCT-116 [13]): 56.6%
- Activity (HCT-116 [14]): inactive
- inhibition [15]: Active
- Activity (HCT-116 [16]): 18.58%
- inhibition (Mus musculus): Active
